ChEMBL document CHEMBL1255444, “In vitro antibacterial activities of JNJ-Q2, a new broad-spectrum fluoroquinolone” (Antimicrob Agents Chemother, 2010)
Values after ≈ are worked out from the molar mass of the structure shown.

What was measured:
Streptococcus pneumoniae [1] = assay: Antibacterial activity against Streptococcus pneumoniae isolate OC6608 assessed as log reduction in bacterial growth at 2 times MIC measured at 24 hrs by time-kill assay; format: functional
Outline: (§1)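 Drug was diluted from 50× stocks made in water or acidified water. Samples were taken at 6 and 24 h and serially diluted onto TSA-5% sheep blood plates. Plates were incubated 20–24 h at 37°C in 5% CO2 before counting CFU. Log10 titer change is given relative to the starting inoculum.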

Streptococcus agalactiae = assay: Antibacterial activity against Streptococcus agalactiae by broth microdilution method; format: functional
Outline: (§2)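 MICs by CLSI M07-A7 broth microdilution in cation-adjusted Mueller-Hinton medium. For S. pneumoniae the medium was supplemented with 5% lysed horse blood. CLSI quality control strains were run alongside as appropriate.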

Streptococcus pneumoniae [2] = assay: Antibacterial activity against Streptococcus pneumoniae isolate OC6790 by broth microdilution method; format: functional
Outline: (§3)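 CLSI M07-A7 broth microdilution MIC. Medium was cation-adjusted Mueller-Hinton broth. For S. pneumoniae it was Mueller-Hinton supplemented with 5% lysed horse blood. CLSI quality-control strains were included as appropriate.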

Staphylococcus aureus [3] = assay: Antibacterial activity against methicillin-resistant Staphylococcus aureus isolate OC4222 harboring gyrA S84L and parC S80F mutant gene assessed as log reduction in bacterial growth at 4 times MIC measured at 24 hrs by time-kill assay; format: functional
Outline: (§4)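 Overnight MRSA cultures were diluted into fresh cation-adjusted Mueller-Hinton broth to about 5 × 10^6 CFU/ml. […] Samples were plated serially diluted on trypticase soy agar, and CFU were counted after 20-24 h at 37°C. Value is the log10 decrease at 24 h from the starting inoculum; detection limit 100 CFU.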

Streptococcus pneumoniae [4] = assay: Antibacterial activity against Streptococcus pneumoniae isolate OC7376 assessed as log reduction in bacterial growth at 2 times MIC measured at 24 hrs by time-kill assay; format: functional; outline: as §1
Streptococcus pneumoniae [5] = assay: Antibacterial activity against Streptococcus pneumoniae isolate OC7348 by broth microdilution method; format: functional; outline: as §3
Citrobacter freundii = assay: Antibacterial activity against Citrobacter freundii by broth microdilution method; format: functional; outline: as §2
Streptococcus pneumoniae [6] = assay: Antibacterial activity against Streptococcus pneumoniae isolate OC7376 assessed as log reduction in bacterial growth at 2 times MIC measured at 6 hrs by time-kill assay; format: functional; outline: as §1
Streptococcus pneumoniae [7] = assay: Antibacterial activity against Streptococcus pneumoniae isolate OC5462 assessed as log reduction in bacterial growth at 2 times MIC measured at 6 hrs by time-kill assay; format: functional; outline: as §1
Staphylococcus aureus [8] = assay: Antibacterial activity against methicillin-resistant Staphylococcus aureus isolate OC8530 harboring gyrA S84L and parC I143V mutant gene by broth microdilution method; format: functional
Outline: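 CLSI M07-A7 broth microdilution MIC in cation-adjusted Mueller-Hinton medium. For S. pneumoniae the medium was supplemented with 5% lysed horse blood. CLSI quality-control strains were included as appropriate.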

Streptococcus pneumoniae [9] = assay: Antibacterial activity against Streptococcus pneumoniae isolate OC7368 assessed as log reduction in bacterial growth at 4 times MIC measured at 24 hrs by time-kill assay; format: functional; outline: as §1
Staphylococcus aureus [10] = assay: Antibacterial activity against methicillin-resistant Staphylococcus aureus isolate OC11223 assessed as log reduction in bacterial growth at 4 times MIC measured at 24 hrs by time-kill assay; format: functional; outline: as §4
[11] = system: Staphylococcus epidermidis; assay: Antibacterial activity against methicillin-, ciprofloxacin-resistant Staphylococcus epidermidis by broth microdilution method; format: functional
[12] = Distribution coefficient, log D of the compound; format: physicochemical; conditions: octanol/water
Staphylococcus aureus [13] = assay: Antibacterial activity against methicillin-resistant Staphylococcus aureus isolate OC12501 assessed as log reduction in bacterial growth at 4 times MIC measured at 24 hrs by time-kill assay; format: functional; outline: as §4
Escherichia coli [14] = assay: Antibacterial activity against ciprofloxacin-resistant Escherichia coli by broth microdilution method; format: functional; outline: as §3
Enterococcus faecalis = assay: Antibacterial activity against Enterococcus faecalis ATCC 29212 by broth microdilution method; format: functional; outline: as §2
Providencia stuartii = assay: Ratio of Ciprofloxacin MIC90 to compound MIC90 for Providencia stuartii; format: functional
Streptococcus pneumoniae [15] = assay: Antibacterial activity against Streptococcus pneumoniae isolate OC7189 assessed as log reduction in bacterial growth at 4 times MIC measured at 6 hrs by time-kill assay; format: functional; outline: as §1
[16] = Antibacterial activity against Streptococcus sp. group C by broth microdilution method; format: functional
Outline: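 MICs by broth microdilution following CLSI M07-A7 in cation-adjusted Mueller-Hinton medium, using isolates from the J&JPRD culture collection. CLSI quality control strains were included as appropriate.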

Staphylococcus aureus [17] = assay: Antibacterial activity against methicillin-resistant Staphylococcus aureus isolate OC8532 harboring wild type quinolone resistance-determining region by agar dilution method; format: functional
Outline: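 CLSI agar dilution MIC on cation-adjusted Mueller-Hinton medium. These were the MIC values used for the resistance studies, and CLSI quality-control strains were included as appropriate.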

Streptococcus pneumoniae [18] = assay: Antibacterial activity against Streptococcus pneumoniae isolate OC7368 assessed as log reduction in bacterial growth at 2 times MIC measured at 6 hrs by time-kill assay; format: functional; outline: as §1
Streptococcus pneumoniae [19] = assay: Antibacterial activity against Streptococcus pneumoniae isolate OC7368 by broth microdilution method; format: functional; outline: as §3
Streptococcus pneumoniae [20] = assay: Antibacterial activity against Streptococcus pneumoniae isolate OC7368 assessed as log reduction in bacterial growth at 4 times MIC measured at 6 hrs by time-kill assay; format: functional; outline: as §1
Streptococcus pneumoniae [21] = assay: Antibacterial activity against Streptococcus pneumoniae isolate OC6610 assessed as log reduction in bacterial growth at 2 times MIC measured at 24 hrs by time-kill assay; format: functional; outline: as §1
Streptococcus pneumoniae [22] = assay: Antibacterial activity against Streptococcus pneumoniae isolate OC6790 assessed as log reduction in bacterial growth at 2 times MIC measured at 6 hrs by time-kill assay; format: functional; outline: as §1
Streptococcus pneumoniae [23] = assay: Antibacterial activity against Streptococcus pneumoniae isolate OC7189 assessed as log reduction in bacterial growth at 2 times MIC measured at 24 hrs by time-kill assay; format: functional; outline: as §1
Streptococcus pneumoniae [24] = assay: Antibacterial activity against Streptococcus pneumoniae isolate OC5462 by broth microdilution method; format: functional; outline: as §3
Staphylococcus aureus [25] = assay: Antibacterial activity against methicillin-resistant Staphylococcus aureus isolate OC4222 harboring gyrA S84L and parC S80F mutant gene by broth microdilution method; format: functional; outline: as §3
Staphylococcus aureus [26] = assay: Antibacterial activity against methicillin-resistant Staphylococcus aureus isolate OC11696 by broth microdilution method; format: functional; outline: as §3
Streptococcus pneumoniae [27] = assay: Antibacterial activity against Streptococcus pneumoniae isolate OC7376 assessed as log reduction in bacterial growth at 4 times MIC measured at 24 hrs by time-kill assay; format: functional; outline: as §1
Streptococcus pneumoniae [28] = assay: Antibacterial activity against Streptococcus pneumoniae isolate OC6585 assessed as log reduction in bacterial growth at 2 times MIC measured at 24 hrs by time-kill assay; format: functional; outline: as §1
Streptococcus pneumoniae [29] = assay: Antibacterial activity against Streptococcus pneumoniae OC7453 harboring gyrA S81F mutant gene by agar dilution method; format: functional
Outline: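 MICs for the resistance-selection studies were determined by CLSI agar dilution on Mueller-Hinton medium. For S. pneumoniae the medium was supplemented with 5% lysed horse blood. For MRSA fluctuation-assay strains an arithmetic agar dilution scheme was used for a more precise MIC.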

Escherichia coli [30] = assay: Antibacterial activity against ciprofloxacin-susceptible, -intermediate Escherichia coli by broth microdilution method; format: functional
Streptococcus pneumoniae [31] = assay: Antibacterial activity against Streptococcus pneumoniae isolate OC7189 by broth microdilution method; format: functional; outline: as §3

COc1c(N2CCC/C(=C(\F)CN)C2)c(F)cc2c(=O)c(C(=O)O)cn(C3CC3)c12 [ACORAFLOXACIN]
deltalog10CFU/ml (Streptococcus pneumoniae [1]): 5.8
MIC50 (Streptococcus agalactiae): 0.015 µg/mL (≈ 0.0358 µM)
MIC90 (Streptococcus agalactiae): 0.015 µg/mL (≈ 0.0358 µM)
MIC (Streptococcus pneumoniae [2]): 0.12 µg/mL (≈ 0.286 µM)
deltalog10CFU/ml (Staphylococcus aureus [3]): 4.2
deltalog10CFU/ml (Streptococcus pneumoniae [4]): 6.8
MIC (Streptococcus pneumoniae [5]): 0.12 µg/mL (≈ 0.286 µM)
MIC50 (Citrobacter freundii): 2 µg/mL (≈ 4.77 µM)
MIC90 (Citrobacter freundii): 8 µg/mL (≈ 19.1 µM)
deltalog10CFU/ml (Streptococcus pneumoniae [6]): 4.4
deltalog10CFU/ml (Streptococcus pneumoniae [7]): 3.2
MIC (Staphylococcus aureus [8]): 0.25 µg/mL (≈ 0.596 µM)
deltalog10CFU/ml (Streptococcus pneumoniae [9]): 6.9
deltalog10CFU/ml (Staphylococcus aureus [10]): 3.9
MIC50 [11]: 0.12 µg/mL (≈ 0.286 µM)
MIC90 [11]: 0.25 µg/mL (≈ 0.596 µM)
logD [12]: 0.37
deltalog10CFU/ml (Staphylococcus aureus [13]): 6.2
MIC50 (Escherichia coli [14]): 4 µg/mL (≈ 9.54 µM)
MIC90 (Escherichia coli [14]): 16 µg/mL (≈ 38.1 µM)
MIC50 (Enterococcus faecalis): 0.06 µg/mL (≈ 0.143 µM)
MIC90 (Enterococcus faecalis): 0.5 µg/mL (≈ 1.19 µM)
Ratio (Providencia stuartii): 16
deltalog10CFU/ml (Streptococcus pneumoniae [15]): 4.2
MIC50 [16]: 8 ng/mL (≈ 0.0191 µM)
MIC90 [16]: 0.015 µg/mL (≈ 0.0358 µM)
MIC (Staphylococcus aureus [17]): 8 ng/mL (≈ 0.0191 µM)
deltalog10CFU/ml (Streptococcus pneumoniae [18]): 4
MIC (Streptococcus pneumoniae [19]): 0.12 µg/mL (≈ 0.286 µM)
deltalog10CFU/ml (Streptococcus pneumoniae [20]): 3.7
deltalog10CFU/ml (Streptococcus pneumoniae [21]): 5
deltalog10CFU/ml (Streptococcus pneumoniae [22]): 3.6
deltalog10CFU/ml (Streptococcus pneumoniae [23]): 7.5
MIC (Streptococcus pneumoniae [24]): 0.06 µg/mL (≈ 0.143 µM)
MIC (Staphylococcus aureus [25]): 0.5 µg/mL (≈ 1.19 µM)
MIC (Staphylococcus aureus [26]): 0.06 µg/mL (≈ 0.143 µM)
deltalog10CFU/ml (Streptococcus pneumoniae [27]): 6.3
deltalog10CFU/ml (Streptococcus pneumoniae [28]): 6.6
MIC (Streptococcus pneumoniae [29]): 0.03 µg/mL (≈ 0.0715 µM)
MIC50 (Escherichia coli [30]): 0.06 µg/mL (≈ 0.143 µM)
MIC90 (Escherichia coli [30]): 0.25 µg/mL (≈ 0.596 µM)
MIC (Streptococcus pneumoniae [31]): 0.015 µg/mL (≈ 0.0358 µM)
